The text below walks through data of PMC2225614 (The Journal of General Physiology, 2001).

Experiment [1] concerns the target T1, α-subunit of the bovine retinal rod CNG channel (RETα) (Bos taurus, UniProt Q00194).
T1 sequence (Q00194 1-690): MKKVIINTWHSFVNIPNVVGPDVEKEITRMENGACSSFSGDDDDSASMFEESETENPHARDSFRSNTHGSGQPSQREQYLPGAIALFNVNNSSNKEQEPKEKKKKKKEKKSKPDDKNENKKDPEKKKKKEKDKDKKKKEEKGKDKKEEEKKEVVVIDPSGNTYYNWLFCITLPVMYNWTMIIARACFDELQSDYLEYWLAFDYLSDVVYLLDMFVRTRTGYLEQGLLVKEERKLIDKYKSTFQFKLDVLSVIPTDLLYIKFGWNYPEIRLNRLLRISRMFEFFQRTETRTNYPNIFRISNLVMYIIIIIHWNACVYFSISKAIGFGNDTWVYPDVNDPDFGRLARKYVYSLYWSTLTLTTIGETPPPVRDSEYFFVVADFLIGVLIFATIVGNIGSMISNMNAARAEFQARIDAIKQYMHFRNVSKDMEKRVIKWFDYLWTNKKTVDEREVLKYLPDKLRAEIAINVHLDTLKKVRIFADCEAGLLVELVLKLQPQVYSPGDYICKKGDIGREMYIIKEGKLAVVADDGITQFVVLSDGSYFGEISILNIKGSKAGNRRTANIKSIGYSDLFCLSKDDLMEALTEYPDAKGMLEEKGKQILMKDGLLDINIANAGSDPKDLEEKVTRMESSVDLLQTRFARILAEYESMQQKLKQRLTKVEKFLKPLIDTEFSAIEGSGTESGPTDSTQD
Type of experiment: biochemical. As to conditions: 10 μM Ni^2+; subsaturating cGMP (25 μM); steady state. The method in brief:
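RETα was expressed in oocytes from 50 nl of 50 ng/μl RNA. Inside-out patches were held at −75 mV in symmetrical NaCl/EGTA/EDTA/HEPES, pH 7.5, with solution exchange within 50 ms. Current was normalized to Imax: residual current after 1 min preexposure then 2 mM cGMP, or steady-state current with compound added during 2 mM cGMP. Ki and Hill coefficient came from a modified Hill fit; τa from single-exponential fits; mean ± SEM.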

Another experiment concerns rod CNG channels. As to conditions: ref Molokanova et al. 1999a; cited from earlier work.

For the compound `[Ni+2]` [Ni^2+], the “effect of Ni^2+ on genistein inhibition” value in experiment [1] is recorded as “only reduces genistein inhibition”. In the case of `O=CN/C=C/c1cc(O)ccc1O` [erbstatin], in the experiment with rod CNG channels, the “effect on genistein's action on CNG channels” value is listed as “noncompetitively prevents genistein's effect on the channels”. On to `Nc1ncnc2c1ncn2[C@@H]1O[C@H](COP(=O)(O)OP(=O)(O)NP(=O)(O)O)[C@@H](O)[C@H]1O` [AMP-PNP], for which, in the experiment on rod CNG channels, the “effect on genistein's action on CNG channels” value is recorded as “competitive inhibitor of genistein's action on CNG channels”.
